Compound activity deposited in PubChem by several laboratories.
RAM inhibit: blocks the yeast RAM network | actives 1.8% (n = 190,000) | S. cerevisiae dse1pr::URA3 reporter, 5-FOA growth OD615, 2 d; analog-sensitive cbk1-as2 kinase mutant strain | inhibition, % at 50 µM | AID 868;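 active = inhibition above a set limit, 3 SD over mean compound inhibition, cut at about 8.4% in these data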;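 note: 0% = DMSO-only wells with no growth and 100% = 10 µM 1-NA-PP1 full growth; inhibition rescues growth on 5-FOA so higher OD means more RAM inhibition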
Yeast lifespan up: yeast lifespan extension | S. cerevisiae growth with nicotinamide, OD615; deaD strain in restrictive glucose medium | inhibition of the nicotinamide effect, % at 10 µM | actives 0.68% (n = 130,000) | AID 775;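 active = inhibition above a set limit, placed 3 SD over the median of all compounds, cut at about 26% in these data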;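 note: 0% = nicotinamide-treated wells and 100% = cells grown without nicotinamide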
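assay system = DeaD-strain S. cerevisiae | measured by = absorbance at 615 nm | probe or stimulus = nicotinamide 1.5 mM | buffer or medium = CSMM-D glucose medium, restrictive | times = 48 h at 30 °C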
Phagocytosis inh: blocks phagocytosis by macrophages; J774A.1 macrophage IgG-bead phagocytosis, imaging; inhibition, % at 5 µM; actives 0.07% (n = 110,000);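 active = inhibition above the mean of the plate negative controls plus 5 SD, cut at about 13% in these data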;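 note: phagocytic index as fraction of beads internalized from green versus red external bead signal; plate controls were DMSO negative control for no effect and cytochalasin-D positive control for full effect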
Yeast growth inh: chemicals that inhibit yeast BB579 growth in restrictive medium (lifespan-shortening candidates). S. cerevisiae BB579 growth, OD615, 48 h. inhibition, % at 10 µM. actives 0.51% (n = 140,000);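 active = inhibition above a set limit, 3 SD over the mean compound inhibition, cut at about 44% in these data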
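System: Saccharomyces cerevisiae DeaD strain BB579, replicative lifespan model yeast. Buffer or medium: restrictive glucose-based CSMM-D medium. Doses: one dose, 10 µM compound with 0.25% DMSO. Timing: 4 h preincubation and 48 h exposure at 30 °C. Detection: turbidity as optical density at 615 nm. Benchmarks: amphotericin B 10 µg/mL, positive.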
RAM efflux-def: RAM network inhibitors in efflux-deficient yeast. shares compounds with RAM inhibit. S. cerevisiae efflux-deficient reporter strain, 5-FOA growth OD615, 2 days. max inhibition, %. 1,200 tested, under 10 active; call rule not given here;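 note: plate controls were vehicle for no effect and reference inhibitor for full effect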
An asterisk follows results filed as active. A selection: hits, their analogues and other compounds. The true share with any hit is near 2.7%.

Screening CSCSC1=C(C#N)C(c2ccc(Cl)cc2)C(C(C)=O)=C(C)N1 (configuration not stated) returned RAM inhibit 15*, Yeast lifespan up -16, Phagocytosis inh 0, Yeast growth inh -30 and RAM efflux-def 4.
Screening N#CC1=C(N)Oc2cc(Nc3ccccc3)ccc2C1c1ccncc1 (configuration not stated) returned RAM inhibit 0, Yeast lifespan up -9 and Yeast growth inh -52.
For NS(=O)(=O)c1ccc(NS(=O)(=O)c2ccc(NC(=S)Nc3ccccc3)cc2)cc1 the results were RAM inhibit 0, Yeast lifespan up 0, Phagocytosis inh -10 and Yeast growth inh -6.
Cc1ccc(S(=O)(=O)c2c(CO)c(-c3ccccc3)nn2C)cc1 was read as RAM inhibit 14* and RAM efflux-def 4.
For CCN(CC)c1ccc(C=NCCc2ccc(S(N)(=O)=O)cc2)cc1 the results were RAM inhibit 2.
COc1ccc(C(=O)O)cc1S(=O)(=O)Nc1cccc(C(F)(F)F)c1 was read as RAM inhibit 2, Yeast lifespan up -15, Phagocytosis inh 0 and Yeast growth inh -16.
O=C(C1CCN(S(=O)(=O)c2cccc3cccnc23)CC1)N1CCN(C2CCCC2)CC1 was read as RAM inhibit 0, Yeast lifespan up -1 and Yeast growth inh -30.
CN(C)c1ccnc2sc3c(SCc4ccc(Cl)cc4)ncnc3c12 was read as RAM inhibit 19*, Yeast lifespan up 7, Yeast growth inh -14 and RAM efflux-def 6.
Screening CC1CN(Cc2ccccc2)c2ccccc2NC1=S (configuration not stated) returned RAM inhibit 1, Yeast lifespan up 10, Phagocytosis inh 7 and Yeast growth inh -48.
Screening CC(=O)c1ccc(NC(=S)NN2C(C)CCCC2C)cc1 (configuration not stated) returned RAM inhibit 3.
`COc1ccc(NC(=O)CSc2nc3ccccc3c(=O)n2CCNC(C)=O)c(OC)c1` gave RAM inhibit 12*, Yeast lifespan up 15, Phagocytosis inh 0, Yeast growth inh -46 and RAM efflux-def 1.
Screening COc1cccc(/C=N/NC(=O)c2nc(-c3ccccc3)cc(-c3ccccc3)n2)c1 returned RAM inhibit 3, Yeast lifespan up -2 and Yeast growth inh -24.
Screening Cc1ccc(-n2c(O)c(C=Nc3ccccc3-c3n[nH]c(=S)[nH]c3=O)c3ccccc3c2=O)cc1C returned RAM inhibit 7.
Screening CC(C)CNC(=O)c1ccccc1NC(=O)c1ccc(CSc2ccccc2)cc1 returned RAM inhibit 18*, Yeast lifespan up 4, Yeast growth inh -42 and RAM efflux-def 7.
Screening Cc1ccc(NN=C2c3ccccc3-c3ccccc32)cc1 returned RAM inhibit 15*, Yeast lifespan up -3, Phagocytosis inh -8, Yeast growth inh -21 and RAM efflux-def 5.
CCOc1ccc2nc(SCc3ccc(OC)cc3)sc2c1 was read as RAM inhibit 1, Yeast lifespan up -6, Phagocytosis inh -5 and Yeast growth inh -47.
For COc1ccc(CNC(=O)CN(c2ccc(OC)cc2)S(=O)(=O)c2c(C)nn(C)c2C)cc1 the results were RAM inhibit 2, Yeast lifespan up 2, Phagocytosis inh -2 and Yeast growth inh 2.
Screening CCOC(=O)C1=C(NC(=S)NC(=O)c2ccccc2)c2ccccc2CC1C(C)C (configuration not stated) returned RAM inhibit 12*, Yeast lifespan up -9, Phagocytosis inh -1, Yeast growth inh -43 and RAM efflux-def 3.
Screening CCSC1=N/C(=C/c2ccsc2)C(=O)N1c1ccccc1 returned RAM inhibit 12*, Yeast lifespan up 0, Phagocytosis inh -17, Yeast growth inh -29 and RAM efflux-def 3.
For O=[N+]([O-])c1ccc(COc2cccc(CNc3ccc(Br)cc3)c2)cc1 the results were RAM inhibit 14*, Yeast lifespan up 7, Phagocytosis inh -16, Yeast growth inh -38 and RAM efflux-def 2.
For Cc1cc(/C=C(/C#N)c2cccc(Cl)c2)c(C)n1C the results were RAM inhibit 17*, Yeast lifespan up -10, Yeast growth inh -57 and RAM efflux-def 4.
Screening CC1CCc2cc(F)ccc2N1C(=O)C1(C)CC1(Cl)Cl (configuration not stated) returned RAM inhibit 1, Yeast lifespan up 38, Phagocytosis inh -4 and Yeast growth inh -17.
For COc1cccc(-c2cc(C(=O)Nc3ccn(Cc4ccc(C)cc4)n3)no2)c1 the results were RAM inhibit 17* and RAM efflux-def 3.
Screening Cc1ccc(-n2nc(C)c3c2OC(N)=C(C#N)C3c2ccco2)cc1 (configuration not stated) returned RAM inhibit 0, Yeast lifespan up 28 and Yeast growth inh -58.
`Cc1ccc(NC(=O)c2ccccc2F)cc1S(=O)(=O)N1CCCCCC1` gave RAM inhibit 13* and RAM efflux-def 2.
Screening Cc1ccc(C(C2=C(O)CC(C)(C)CC2=O)C2C(=O)CC(C)(C)CC2=O)s1 (configuration not stated) returned RAM inhibit -1, Yeast lifespan up 25, Phagocytosis inh -2 and Yeast growth inh 12.
For COC(=O)c1sccc1-c1ccc(/C=N/OCc2c(Cl)cccc2Cl)o1 the results were RAM inhibit 18*, Yeast lifespan up -1, Yeast growth inh -37 and RAM efflux-def 3.
`O=C(NCC1CCCO1)c1ccc(COc2ccccc2Br)cc1` (configuration not stated) gave RAM inhibit 0, Yeast lifespan up -4, Phagocytosis inh 0 and Yeast growth inh -39.
Screening N=c1n(Cc2ccc(Cl)cc2)c2ccccc2n1CC(O)COc1ccccc1 (configuration not stated) returned RAM inhibit -1.
For O=[N+]([O-])c1ccc(/C=N/Nc2nc(N3CCCCC3)nc(N3CCCCC3)n2)cc1 the results were RAM inhibit 2.
Cc1ccc(COC(=O)c2nn(C)c(=O)c3ccccc23)cc1 was read as RAM inhibit 3.
Screening CCOc1c(Cl)cc(C(=O)Nc2ccccc2-c2ccccc2)cc1Cl returned RAM inhibit 14*, Yeast lifespan up -17, Yeast growth inh -29 and RAM efflux-def 5.
Cc1ccc(C(=O)N/C(=C/c2ccccc2)C(=O)NCC2CCCO2)cc1 (configuration not stated) was read as RAM inhibit 1.
Screening O=C(/C=C/c1ccc(-c2ccccc2)o1)c1ccccc1 returned RAM inhibit 11*, Yeast lifespan up 7, Phagocytosis inh 7, Yeast growth inh -16 and RAM efflux-def 7.
`CCSc1nnc(NC(=O)COc2ccc(Cl)cc2)s1` gave RAM inhibit 2.
For COc1ccc(O[C@H]2C=C[C@@H](c3ccccc3)O[C@@H]2CO/N=C(\C)CCC(=O)OC[C@H]2O[C@H](c3ccccc3)C=C[C@@H]2Oc2ccc(OC)cc2)cc1 the results were RAM inhibit 25*, Yeast lifespan up 3, Yeast growth inh -52 and RAM efflux-def 6.
C/C=C(/C)C(=O)O[C@@H]1c2c(ccc3ccc(=O)oc23)O[C@@H]1C(C)(C)OC(=O)/C(C)=C\C was read as RAM inhibit 18*, Yeast lifespan up 7, Yeast growth inh -54 and RAM efflux-def 5.
